Measured values: ChEMBL document CHEMBL3108704, “Novel endoperoxide-based transmission-blocking antimalarials with liver- and blood-schizontocidal activities” (ACS Med Chem Lett, 2014)
Calls of active or inactive are those of the source. No cut-off for these calls is given here.

What was measured:
Plasmodium falciparum = experiment: Antimalarial activity against chloroquine-resistant erythrocyte stage of Plasmodium falciparum W2 after 48 hrs; assay type: functional, organism-based; details: W2, 48 h
Plasmodium berghei [1] = experiment: Antimalarial activity against liver stage of Plasmodium berghei infected in human Huh7 cells after 48 hrs by luciferase assay; assay type: functional, organism-based; details: Huh-7, 48 h
Huh-7 = experiment: Cytotoxicity against human HuH7 cells assessed as cell viability by Alamar Blue assay; assay type: cell-based
Plasmodium berghei [2] = experiment: Antisporogonic activity against GFP expressing Plasmodium berghei ANKA infected in BALB/c mouse assessed as inhibition of appearance of oocysts in Anopheles gambiae level at 10 umol/kg, ip by microscopic analysis (reference value: 83.6%); assay type: functional
Plasmodium berghei [3] = experiment: Antisporogonic activity against GFP expressing Plasmodium berghei ANKA infected in BALB/c mouse assessed as inhibition of appearance of oocysts in Anopheles gambiae level at 25 umol/kg, ip by microscopic analysis (reference value: 83.6%); assay type: functional
Mus musculus = experiment: Toxicity in Plasmodium berghei ANKA infected C57Bl/6J mouse assessed as adverse reactions at 30 mg/kg, ip qd for 5 days measured on day 5; assay type: organism-based; parameters: dose 30 mg/kg, route intraperitoneal; details: in vivo, 120 h
Procedure, shortened: (§1)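 Male C57Bl/6J mice were infected with GFP-expressing P. berghei ANKA on day 0. From day 4, compound was given i.p. at 30 mg/kg b.w. once daily for 5 consecutive days. Parasitemia was monitored daily by microscopy and flow cytometry. Survival was followed to the end of the experiment, and adverse reactions were recorded.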

Plasmodium berghei [4] = experiment: Antimalarial activity against GFP expressing Plasmodium berghei ANKA infected in C57Bl/6J mouse assessed as host survival at 30 mg/kg, ip qd for 5 days measured on day 5; assay type: functional, organism-based; parameters: dose 30 mg/kg; procedure, shortened: as §1
Plasmodium berghei [5] = experiment: Antimalarial activity against GFP expressing Plasmodium berghei ANKA infected in C57Bl/6J mouse assessed as reduction of parasitemia at 30 mg/kg, ip qd for 5 days measured on day 5; assay type: functional, organism-based; parameters: dose 30 mg/kg; procedure, shortened: as §1
[6] = Intrinsic clearance in rat liver microsomes at 0.1 uM; assay type: ADME; details: read-out: CLH
Procedure, shortened: (§2)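 Compound was incubated with rat liver microsomes at 37 °C. Half-life and in vitro intrinsic clearance (μL/min/mg protein) were determined, and in vivo hepatic extraction ratio was predicted from them.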

Plasma = experiment: Metabolic stability of the compound in 80% human plasma assessed as formation of primaquine and carboxyprimaquine metabolite after 3 days; assay type: ADME, cell-free; details: 72 h
[7] = Half life in rat liver microsomes at 0.1 uM; assay type: ADME; procedure, shortened: as §2

Row | SMILES | IC50 (Plasmodium falciparum) [µM] | IC50 (Plasmodium berghei [1]) [µM] | IC50 (Huh-7) [µM] | inhibition in vivo at 10 µmol/kg (Plasmodium berghei [2]) [%] | inhibition in vivo at 25 µmol/kg (Plasmodium berghei [3]) [%] | Activity (Mus musculus) | Activity (Plasmodium berghei [4]) | Activity (Plasmodium berghei [5]) | microsomal CLint at 0.1 µM [6] [µL/min/mg] | Stability (Plasma) | half-life at 0.1 µM [7] [min]
1 | CCOC(=O)C1CCC2(CC1)OOC1(OO2)C2CC3CC(C2)CC1C3 (stereo not given) | 0.128 | > 10 | – | – | – | – | – | – | – | – | –
2 | COc1cc(NC(C)CCCNC(=O)c2ccc(CO[C@H]3O[C@@H]4O[C@]5(C)CC[C@H]6[C@H](C)CC[C@@H]([C@H]3C)[C@@]46OO5)cc2)c2ncccc2c1 (stereo not given in full) | 0.0051 | 0.067 | 73 | – | – | – | – | – | – | – | –
3 | C[C@@H]1CC[C@H]2[C@@H](C)C(=O)O[C@@H]3O[C@@]4(C)CC[C@@H]1[C@]32OO4 [ARTEMISININ] | 0.0082 | > 10 | – | – | – | – | – | – | – | – | –
4 | COc1cc(NC(C)CCCN)c2ncccc2c1 (stereo not given) [PRIMAQUINE] | – | – | – | 35.5 | 2.2 | – | – | – | – | – | –
5 | COc1cc(NC(C)CCCNCc2ccc(CO[C@H]3O[C@@H]4O[C@]5(C)CC[C@H]6[C@H](C)CC[C@@H]([C@H]3C)[C@@]46OO5)cc2)c2ncccc2c1 (stereo not given in full) | 0.0125 | 0.155 | – | – | – | – | – | – | – | – | –
6 | COc1cc(NC(C)CCCNC(=O)CC2CCC3(CC2)OOC2(OO3)C3CC4CC(C3)CC2C4)c2ncccc2c1 (stereo not given) | 0.0365 | 0.604 | 2.57 | 66.7 | 11.4 | – | – | – | – | – | –
7 | COc1cc(NC(C)CCCNCC[C@H]2O[C@@H]3O[C@]4(C)CC[C@H]5[C@H](C)CC[C@@H]([C@H]2C)[C@@]35OO4)c2ncccc2c1 (stereo not given in full) | 0.0093 | > 1 | 32.8 | – | – | – | – | – | – | – | –
8 | COc1cc(NC(C)CCCNC(=O)C2CCC3(CC2)OOC2(OO3)C3CC4CC(C3)CC2C4)c2ncccc2c1 (stereo not given) | 0.0211 | 0.538 | > 100 | 68.6 | 0 | Non-toxic | Active | Active | 133 | Stable | 10
9 | COc1cc(NC(C)CCCNC2CCC3(CC2)OOC2(OO3)C3CC4CC(C3)CC2C4)c2ncccc2c1 (stereo not given) | 0.0216 | 0.33 | 8.2 | 36.4 | 13.3 | – | – | – | – | – | –
10 | COc1cc(NC(C)CCCNC(=O)C[C@H]2O[C@@H]3O[C@]4(C)CC[C@H]5[C@H](C)CC[C@@H]([C@H]2C)[C@@]35OO4)c2ncccc2c1 (stereo not given in full) | 0.0091 | 0.523 | – | – | – | – | – | – | – | – | –
11 | COc1cc(NC(C)CCCNCC2CCC3(CC2)OOC2(OO3)C3CC4CC(C3)CC2C4)c2ncccc2c1 (stereo not given) | 0.0452 | > 1 | 5.02 | 42.9 | 5.9 | – | – | – | 51.2 | Stable | 27
